Results: ChEMBL document CHEMBL2034819, “β-Lapachone analogs with enhanced antiproliferative activity” (Eur J Med Chem, 2012)
Activity calls are given as the source filed them. The calls are words filed in the database; no cut-off is given here.

System: HeLa
Experiment: Cell cycle arrest in human HeLa cells assessed as accumulation at G2/M phase after 24 hrs by flow cytometric analysis
Type: functional, cell-based
Settings: not given
Outline: (§1)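 Cells seeded at 2.5–5 × 10^5 per well and treated after 24 h at two concentrations per agent for a further 24 h. Harvested, then fixed in ice-cold 70% EtOH overnight. Treated with DNase-free RNase at 37 °C for 30 min and stained with PI. DNA content read by flow cytometry on 20 000 cells/sample. G0/G1, S and G2/M fractions gated.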

SMILES	Activity
CC1(C)CCC2=C(O1)c1c(O)cccc1C(=O)C2=O	Dose-dependent effect
CC1(C)CCC2=C(O1)c1cccc(O)c1C(=O)C2=O	Dose-dependent effect
CC1(C)CCC2=C(O1)c1ccccc1C(=O)C2=O [LAPACHONE]	Dose-dependent effect

System: HeLa
Experiment: Increase in MRE11A expression in human HeLa cells at 3 uM after 24 hrs by immunoblot analysis
Type: functional, cell-based
Settings: not given
Outline: (§2)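 HeLa cells exposed to 3 µM for several time intervals. Lysed in Tris pH 8.0/NP-40 buffer with protease and phosphatase inhibitors, and debris pelleted. Proteins resolved by SDS-PAGE and blotted to PVDF. Probed for PARP-1, procaspase 3, cyclin A, cyclin E, MRE11, p-Chk2 and γ-H2AX, with α-tubulin as loading control. HRP secondaries with luminol/p-iodophenol detection.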

SMILES	Activity
CC1(C)CCC2=C(O1)c1cccc(O)c1C(=O)C2=O	Active

System: HeLa
Experiment: Induction of apoptosis in human HeLa cells assessed as PARP cleavage at 3 uM after 24 hrs by immunoblot analysis
Type: functional, cell-based
Settings: not given
Outline: as §2

SMILES	Activity
CC1(C)CCC2=C(O1)c1cccc(O)c1C(=O)C2=O	inactive

System: WiDr
Experiment: Cell cycle arrest in human WiDr cells assessed as accumulation at S phase after 24 hrs by flow cytometric analysis
Type: functional, cell-based
Settings: not given
Outline: as §1

SMILES	Activity
CC1(C)CCC2=C(O1)c1c(O)cccc1C(=O)C2=O	Dose-dependent effect
CC1(C)CCC2=C(O1)c1cccc(O)c1C(=O)C2=O	Dose-dependent effect
CC1(C)CCC2=C(O1)c1ccccc1C(=O)C2=O [LAPACHONE]	Dose-dependent effect

System: HeLa
Experiment: Induction of DNA damage in human HeLa cells assessed as increase in chk2 phosphorylation at 3 uM after 24 hrs by immunoblot analysis
Type: functional, cell-based
Settings: not given
Outline: as §2

SMILES	Activity
CC1(C)CCC2=C(O1)c1cccc(O)c1C(=O)C2=O	Active

System: WiDr
Experiment: Growth inhibition of human WiDr cells by SRB assay
Type: functional
Settings: not given
Outline: (§3)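 Cells kept in RPMI 1640 with 5% heat-inactivated FCS and 2 mM L-glutamine. Plated at 10 000 (HBL-100, SW1573), 15 000 (HeLa) or 20 000 (WiDr) cells/well. Drug added on day 1, in triplicate, over 1–100 µM with 0.25% DMSO final. Exposure 48 h. Cells TCA-fixed 60 min at 4 °C, then SRB-stained, OD 492 nm, background-corrected. GI50 reported.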

SMILES	GI50 [µM]
COc1cccc2c1C(=O)C(=O)C1=C2OC(C)(C)CC1	86
CC1(C)CCC2=C(O1)c1c(O)cccc1C(=O)C2=O	1.9
CC1(C)CCC2=C(O1)C(=O)c1c(O)cccc1C2=O	14
COc1cccc2c1C1=C(CCC(C)(C)O1)C(=O)C2=O	2.1
CC1(C)CCC2=C(O1)c1cccc(O)c1C(=O)C2=O	2
COc1cccc2c1C(=O)C(CC=C(C)C)=C(O)C2=O	> 100
CC1(C)CCC2=C(O1)c1cccc(OC(=O)C(C)(C)C)c1C(=O)C2=O	2.1
COc1ccc2c(c1)C(=O)C(O)=C(CC=C(C)C)C2=O	68
COc1ccc2c(c1)C(=O)C1=C(CCC(C)(C)O1)C2=O	82
COc1ccc2c(c1)C(=O)C(=O)C1=C2OC(C)(C)CC1	27
COc1cccc2c1C(=O)C1=C(OC(C)(C)CC1)C2=O	> 100
CC1(C)CCC2=C(O1)c1ccc(O)cc1C(=O)C2=O	21

System: HeLa
Experiment: Cell cycle arrest in human HeLa cells assessed as accumulation at S phase after 24 hrs by flow cytometric analysis
Type: functional, cell-based
Settings: not given
Outline: as §1

SMILES	Activity
CC1(C)CCC2=C(O1)c1c(O)cccc1C(=O)C2=O	Dose-dependent effect
CC1(C)CCC2=C(O1)c1cccc(O)c1C(=O)C2=O	Dose-dependent effect
CC1(C)CCC2=C(O1)c1ccccc1C(=O)C2=O [LAPACHONE]	Dose-dependent effect

System: HeLa
Experiment: Induction of intracellular reactive oxygen species production in human HeLa cells at 3 uM after 3 hrs DCFH-DA staining-based flow cytometric analysis relative to control
Type: functional
Settings: not given
Outline: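 HeLa cells seeded at 3 × 10^5 per well and treated 24 h later at 3 µM for 3 h. Co-incubated with 5 µM DCFH-DA for 1 h at 37 °C. DCF fluorescence read by flow cytometry on 10 000 cells/sample and compared with untreated cells. H2O2 (500 µM) served as positive control.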

SMILES	fold change (FC)
CC1(C)CCC2=C(O1)c1cccc(O)c1C(=O)C2=O	6

System: SW1573
Experiment: Growth inhibition of human SW1573 cells by SRB assay
Type: functional
Settings: not given
Outline: as §3

SMILES	GI50 [µM]
COc1cccc2c1C(=O)C(=O)C1=C2OC(C)(C)CC1	1.4
CC1(C)CCC2=C(O1)c1c(O)cccc1C(=O)C2=O	0.36
CC1(C)CCC2=C(O1)C(=O)c1c(O)cccc1C2=O	19
COc1cccc2c1C1=C(CCC(C)(C)O1)C(=O)C2=O	0.46
CC1(C)CCC2=C(O1)c1cccc(O)c1C(=O)C2=O	0.029
COc1cccc2c1C(=O)C(CC=C(C)C)=C(O)C2=O	26
CC1(C)CCC2=C(O1)c1cccc(OC(=O)C(C)(C)C)c1C(=O)C2=O	0.23
COc1ccc2c(c1)C(=O)C(O)=C(CC=C(C)C)C2=O	17
COc1ccc2c(c1)C(=O)C1=C(CCC(C)(C)O1)C2=O	27
COc1ccc2c(c1)C(=O)C(=O)C1=C2OC(C)(C)CC1	0.45
COc1cccc2c1C(=O)C1=C(OC(C)(C)CC1)C2=O	> 100
CC1(C)CCC2=C(O1)c1ccc(O)cc1C(=O)C2=O	2.3
CC1(C)CCC2=C(O1)c1ccccc1C(=O)C2=O [LAPACHONE]	0.84

System: not listed separately
Experiment: Cytotoxicity against mouse erythrocytes assessed as lytic effect
Type: cell-based
Settings: erythrocyte

SMILES	Activity
CC1(C)CCC2=C(O1)c1cccc(O)c1C(=O)C2=O	Non-toxic

System: HBL-100
Experiment: Cell cycle arrest in human HBL100 cells assessed as accumulation at G2/M phase after 24 hrs by flow cytometric analysis
Type: functional, cell-based
Settings: not given
Outline: as §1

SMILES	Activity
CC1(C)CCC2=C(O1)c1c(O)cccc1C(=O)C2=O	Dose-dependent effect
CC1(C)CCC2=C(O1)c1cccc(O)c1C(=O)C2=O	Dose-dependent effect
CC1(C)CCC2=C(O1)c1ccccc1C(=O)C2=O [LAPACHONE]	Dose-dependent effect

System: SW1573
Experiment: Cell cycle arrest in human SW1573 cells assessed as accumulation at G2/M phase after 24 hrs by flow cytometric analysis
Type: functional, cell-based
Settings: not given
Outline: as §1

SMILES	Activity
CC1(C)CCC2=C(O1)c1c(O)cccc1C(=O)C2=O	Dose-dependent effect
CC1(C)CCC2=C(O1)c1cccc(O)c1C(=O)C2=O	Dose-dependent effect
CC1(C)CCC2=C(O1)c1ccccc1C(=O)C2=O [LAPACHONE]	Dose-dependent effect

System: HBL-100
Experiment: Cell cycle arrest in human HBL100 cells assessed as accumulation at S phase after 24 hrs by flow cytometric analysis
Type: functional, cell-based
Settings: not given
Outline: as §1

SMILES	Activity
CC1(C)CCC2=C(O1)c1c(O)cccc1C(=O)C2=O	Dose-dependent effect
CC1(C)CCC2=C(O1)c1cccc(O)c1C(=O)C2=O	Dose-dependent effect
CC1(C)CCC2=C(O1)c1ccccc1C(=O)C2=O [LAPACHONE]	Dose-dependent effect

System: HeLa
Experiment: Induction of DNA damage in human HeLa cells assessed as increase in gamma-H2AX phosphorylation at 3 uM after 24 hrs by immunoblot analysis
Type: functional, cell-based
Settings: not given
Outline: as §2

SMILES	Activity
CC1(C)CCC2=C(O1)c1cccc(O)c1C(=O)C2=O	Active

Target: DNA topoisomerase 2-alpha (Homo sapiens) (UniProt P11388)
Sequence (P11388 whole entry): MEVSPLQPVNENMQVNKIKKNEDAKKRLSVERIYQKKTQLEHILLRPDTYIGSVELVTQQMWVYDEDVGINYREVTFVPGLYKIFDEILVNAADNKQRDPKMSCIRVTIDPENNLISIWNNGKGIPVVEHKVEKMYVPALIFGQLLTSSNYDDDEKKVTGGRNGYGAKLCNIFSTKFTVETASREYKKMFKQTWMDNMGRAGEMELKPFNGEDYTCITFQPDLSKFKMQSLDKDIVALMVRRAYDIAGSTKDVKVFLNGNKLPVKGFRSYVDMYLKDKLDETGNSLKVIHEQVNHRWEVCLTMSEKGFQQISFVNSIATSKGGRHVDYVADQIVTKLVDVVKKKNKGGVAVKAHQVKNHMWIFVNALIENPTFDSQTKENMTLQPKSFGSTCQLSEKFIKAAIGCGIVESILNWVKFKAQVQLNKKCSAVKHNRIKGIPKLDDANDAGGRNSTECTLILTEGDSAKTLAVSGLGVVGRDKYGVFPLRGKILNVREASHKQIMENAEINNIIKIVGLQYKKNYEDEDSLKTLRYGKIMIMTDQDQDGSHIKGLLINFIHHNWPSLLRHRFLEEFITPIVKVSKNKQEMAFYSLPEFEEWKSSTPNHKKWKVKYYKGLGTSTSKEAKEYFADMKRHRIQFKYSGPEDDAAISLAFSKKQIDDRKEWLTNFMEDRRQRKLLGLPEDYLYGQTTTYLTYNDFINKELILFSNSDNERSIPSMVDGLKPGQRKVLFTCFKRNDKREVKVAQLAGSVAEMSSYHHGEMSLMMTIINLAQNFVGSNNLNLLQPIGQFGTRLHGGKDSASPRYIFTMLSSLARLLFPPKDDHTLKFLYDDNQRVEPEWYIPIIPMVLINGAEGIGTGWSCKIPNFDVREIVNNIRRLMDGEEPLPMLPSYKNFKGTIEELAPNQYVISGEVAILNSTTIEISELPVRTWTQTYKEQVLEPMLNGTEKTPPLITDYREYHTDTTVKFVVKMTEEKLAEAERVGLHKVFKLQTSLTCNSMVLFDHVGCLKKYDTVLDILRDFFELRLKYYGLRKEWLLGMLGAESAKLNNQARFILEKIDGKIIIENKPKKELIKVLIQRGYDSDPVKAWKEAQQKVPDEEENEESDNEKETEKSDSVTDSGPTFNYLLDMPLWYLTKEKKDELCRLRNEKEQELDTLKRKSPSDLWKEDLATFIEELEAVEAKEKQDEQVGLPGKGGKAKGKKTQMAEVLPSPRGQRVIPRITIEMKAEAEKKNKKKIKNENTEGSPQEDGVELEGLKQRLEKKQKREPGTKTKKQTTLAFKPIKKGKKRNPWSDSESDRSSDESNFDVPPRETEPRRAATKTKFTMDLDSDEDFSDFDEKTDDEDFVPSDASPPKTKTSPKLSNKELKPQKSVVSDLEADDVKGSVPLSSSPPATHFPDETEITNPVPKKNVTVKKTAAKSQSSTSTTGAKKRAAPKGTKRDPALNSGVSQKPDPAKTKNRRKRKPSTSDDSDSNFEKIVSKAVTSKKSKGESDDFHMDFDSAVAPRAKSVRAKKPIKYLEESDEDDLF
Experiment: Inhibition of human topoisomerase 2alpha-mediated kDNA decatenation
Settings: not given

SMILES	inhibition
CC1(C)CCC2=C(O1)c1c(O)cccc1C(=O)C2=O	inactive
CC1(C)CCC2=C(O1)c1cccc(O)c1C(=O)C2=O	inactive
CC1(C)CCC2=C(O1)c1ccccc1C(=O)C2=O [LAPACHONE]	inactive

System: HeLa
Experiment: Decrease in cyclin E expression in human HeLa cells at 3 uM after 24 hrs by immunoblot analysis
Type: functional, cell-based
Settings: not given
Outline: as §2

SMILES	Activity
CC1(C)CCC2=C(O1)c1cccc(O)c1C(=O)C2=O	Active

System: SW1573
Experiment: Cell cycle arrest in human SW1573 cells assessed as accumulation at S phase after 24 hrs by flow cytometric analysis
Type: functional, cell-based
Settings: not given
Outline: as §1

SMILES	Activity
CC1(C)CCC2=C(O1)c1c(O)cccc1C(=O)C2=O	Dose-dependent effect
CC1(C)CCC2=C(O1)c1cccc(O)c1C(=O)C2=O	Dose-dependent effect
CC1(C)CCC2=C(O1)c1ccccc1C(=O)C2=O [LAPACHONE]	Dose-dependent effect

System: HeLa
Experiment: Increase in cyclin A expression in human HeLa cells at 3 uM after 24 hrs by immunoblot analysis
Type: functional, cell-based
Settings: not given
Outline: as §2

SMILES	Activity
CC1(C)CCC2=C(O1)c1cccc(O)c1C(=O)C2=O	Active

System: HeLa
Experiment: Induction of apoptosis in human HeLa cells assessed as caspase 3 cleavage at 3 uM after 24 hrs by immunoblot analysis
Type: functional, cell-based
Settings: not given
Outline: as §2

SMILES	Activity
CC1(C)CCC2=C(O1)c1cccc(O)c1C(=O)C2=O	inactive

System: HeLa
Experiment: Growth inhibition of human HeLa cells by SRB assay
Type: functional
Settings: not given
Outline: as §3

SMILES	GI50 [µM]
COc1cccc2c1C(=O)C(=O)C1=C2OC(C)(C)CC1	5.1
CC1(C)CCC2=C(O1)c1c(O)cccc1C(=O)C2=O	1.1
CC1(C)CCC2=C(O1)C(=O)c1c(O)cccc1C2=O	1.8
COc1cccc2c1C1=C(CCC(C)(C)O1)C(=O)C2=O	1.8
CC1(C)CCC2=C(O1)c1cccc(O)c1C(=O)C2=O	0.21
COc1cccc2c1C(=O)C(CC=C(C)C)=C(O)C2=O	30
CC1(C)CCC2=C(O1)c1cccc(OC(=O)C(C)(C)C)c1C(=O)C2=O	1.6
COc1ccc2c(c1)C(=O)C(O)=C(CC=C(C)C)C2=O	18
COc1ccc2c(c1)C(=O)C1=C(CCC(C)(C)O1)C2=O	40
COc1ccc2c(c1)C(=O)C(=O)C1=C2OC(C)(C)CC1	1.7
COc1cccc2c1C(=O)C1=C(OC(C)(C)CC1)C2=O	> 100
CC1(C)CCC2=C(O1)c1ccc(O)cc1C(=O)C2=O	2.5
CC1(C)CCC2=C(O1)c1ccccc1C(=O)C2=O [LAPACHONE]	1

System: WiDr
Experiment: Cell cycle arrest in human WiDr cells assessed as accumulation at G2/M phase after 24 hrs by flow cytometric analysis
Type: functional, cell-based
Settings: not given
Outline: as §1

SMILES	Activity
CC1(C)CCC2=C(O1)c1c(O)cccc1C(=O)C2=O	Dose-dependent effect
CC1(C)CCC2=C(O1)c1cccc(O)c1C(=O)C2=O	Dose-dependent effect
CC1(C)CCC2=C(O1)c1ccccc1C(=O)C2=O [LAPACHONE]	Dose-dependent effect

System: HBL-100
Experiment: Growth inhibition of human HBL100 cells by SRB assay
Type: functional
Settings: not given
Outline: as §3

SMILES	GI50 [µM]
COc1cccc2c1C(=O)C(=O)C1=C2OC(C)(C)CC1	2.7
CC1(C)CCC2=C(O1)c1c(O)cccc1C(=O)C2=O	0.62
CC1(C)CCC2=C(O1)C(=O)c1c(O)cccc1C2=O	3.4
COc1cccc2c1C1=C(CCC(C)(C)O1)C(=O)C2=O	0.69
CC1(C)CCC2=C(O1)c1cccc(O)c1C(=O)C2=O	0.036
COc1cccc2c1C(=O)C(CC=C(C)C)=C(O)C2=O	22
CC1(C)CCC2=C(O1)c1cccc(OC(=O)C(C)(C)C)c1C(=O)C2=O	0.18
COc1ccc2c(c1)C(=O)C(O)=C(CC=C(C)C)C2=O	19
COc1ccc2c(c1)C(=O)C1=C(CCC(C)(C)O1)C2=O	28
COc1ccc2c(c1)C(=O)C(=O)C1=C2OC(C)(C)CC1	0.41
COc1cccc2c1C(=O)C1=C(OC(C)(C)CC1)C2=O	28
CC1(C)CCC2=C(O1)c1ccc(O)cc1C(=O)C2=O	2.3
CC1(C)CCC2=C(O1)c1ccccc1C(=O)C2=O [LAPACHONE]	0.38
